# Measurements collected from several papers.
# SRC: Proto-oncogene tyrosine-protein kinase Src (SRC, Homo sapiens, UniProt P12931)
Structure (SMILES),target,read-out,action,technique,concentration,endpoint,result
CCCCN(CCCC)C(=O)CN1C[C@H](c2cc(OC)c3c(c2)OCO3)[C@@H](C(=O)O)[C@@H]1CC(C)(C)CCC,SRC,cell-free assay,,competition with immobilised ligand,1 µM,remaining binding,100%
Cc1ccc(C(=O)Nc2ccc(CN3CCN(C)CC3)c(C(F)(F)F)c2)cc1C#Cc1cnc2cccnn12,SRC,thermal stability,,DSF,,ΔTm,5.1 °C
FC(F)(F)Oc1cccc(-c2cnc3ccc(-c4ccncc4)nn23)c1,SRC,enzyme activity,inhibitor,radiometric,1 µM,activity vs control,47%
O=C1NC(=O)c2cc(Nc3ccc(F)cc3)c(Nc3ccc(F)cc3)cc21,SRC,cell-free assay,,,0.5 µM,remaining signal,101%
Cc1ccc(Nc2nccc(N(C)c3ccc4c(C)n(C)nc4c3)n2)cc1S(N)(=O)=O,SRC,enzyme activity,inhibitor,,0.3 µM,inhibition,42%
COc1cc2c(Nc3ccc(Br)cc3F)ncnc2cc1OCC1CCN(C)CC1,SRC,cell-free assay,,,0.5 µM,remaining signal,11%
c1nc2c(Nc3ccc4c(c3)OCCO4)nc(Nc3ccc4c(c3)OCCO4)nc2[nH]1,SRC,binding,,competition with immobilised ligand,10 µM,binding vs control,1.8%
c1ccc(CNc2nc(N3CCOc4ccccc43)nc3c2CCCC3)cc1,SRC,target engagement in cells,inhibitor,chemoproteomics,20 mM,inhibition,-13.5%
CN(C)C1CCN(CC#Cc2nn(C3CCCC3)c3nc(NCc4ccccc4)ncc23)C1 (stereo not drawn),SRC,enzyme activity,inhibitor,FRET,0.1 µM,inhibition,-1%
Cc1cc(NC(=O)c2cccc3cc(-c4cccc5[nH]nc(N)c45)ccc23)ccc1F,"Proto-oncogene tyrosine-protein kinase Src (SRC, Homo sapiens, UniProt P12931, T341M)",enzyme activity,inhibitor,,0.1 µM,activity vs control,90%
CCCOc1ccc([C@@H]2[C@@H](C(=O)O)[C@H](c3ccc4c(c3)OCO4)CN2CC(=O)Nc2c(CC)cccc2CC)cc1,SRC,cell-free assay,,competition with immobilised ligand,1 µM,remaining binding,100%
COc1cc2nccc(Oc3ccc(NC(=O)c4c5n(n(-c6ccc(F)cc6)c4=O)CCCC5)cc3)c2cc1OC,SRC,enzyme activity,inhibitor,,0.1 µM,inhibition,49%
O=C(NCc1ncc(C(F)(F)F)cc1Cl)c1ccc2c(c1)C1(CCS(=O)(=O)CC1)[C@@H](C1CC1)N2S(=O)(=O)c1ccc(F)cc1,SRC,cell-free assay,,competition with immobilised ligand,1 µM,remaining binding,98%
O=C(CSc1nc2nccnc2c(=O)n1CCc1ccccc1)Nc1nccs1,SRC,enzyme activity,inhibitor,,10 µM,inhibition,7%
C[C@@H]1CN(c2cc(-c3nn(C)c4ccc(OC5(C)CC5)cc34)ncn2)C[C@H](C)O1,SRC,cell-free assay,,competition with immobilised ligand,1 µM,remaining binding,100%
O=C1Nc2ccc(Cl)cc2C1=Cc1cc(Cl)c(O)c(Cl)c1,SRC,cell-free assay,,,0.5 µM,remaining signal,96.2%
CCC(=O)N[C@H]1CC[C@@H](C(=O)N(C)c2ccc(-c3nc4ccccc4o3)cc2)C1,SRC,cell-free assay,,competition with immobilised ligand,1 µM,remaining binding,93%
CC(C)n1cnc2c(Nc3cccc(Cl)c3)nc(NCCO)nc21,SRC,cell-free assay,,,0.5 µM,remaining signal,68.9%
